pKi: −log10 of the molar value.
Experiments:
[1] = target: T1, Cathepsin B (Homo sapiens, UniProt P07858); assay: Inhibition of recombinant human cathepsin B endopeptidase activity assessed as inhibitory constant for enzyme-substrate-inhibitor complex using Z-Arg-Arg-AMC as substrate in presence of pH 6 phosphate buffer by fluorescence assay
[2] = target: T1, Cathepsin B; assay: Inhibition of recombinant human cathepsin B exopeptidase activity assessed as inhibitory constant for enzyme-substrate-inhibitor complex using Abz-Gly-Ile-Val-Arg-Ala-Lys(Dnp)-OH as substrate in presence of pH 5 acetate buffer by fluorescence assay
[3] = target: T1, Cathepsin B; assay: Inhibition of recombinant human cathepsin B endopeptidase activity assessed as inhibitory constant for enzyme-inhibitor complex using Z-Arg-Arg-AMC as substrate in presence of pH 4.5 acetate buffer by fluorescence assay
In short: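 Recombinant cathepsin B endopeptidase activity assayed with the small substrate Z-Arg-Arg-AMC at pH 4.5. Acidic conditions chosen to shift the enzyme toward the closed (exopeptidase) conformation. Ki reported.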

[4] = target: T1, Cathepsin B; assay: Inhibition of recombinant human cathepsin B exopeptidase activity assessed as inhibitory constant for enzyme-inhibitor complex using Abz-Gly-Ile-Val-Arg-Ala-Lys(Dnp)-OH as substrate in presence of pH 5 acetate buffer by fluorescence assay
[5] = target: T1, Cathepsin B; assay: Non-competitive inhibition of recombinant human cathepsin B exopeptidase activity assessed as inhibitory constant for enzyme-substrate-inhibitor complex using Abz-Gly-Ile-Val-Arg-Ala-Lys(Dnp)-OH as substrate in presence of pH 5 acetate buffer by fluorescence assay
[6] = target: T1, Cathepsin B; assay: Non-competitive inhibition of recombinant human cathepsin B exopeptidase activity assessed as inhibitory constant for enzyme-inhibitor complex using Abz-Gly-Ile-Val-Arg-Ala-Lys(Dnp)-OH as substrate in presence of pH 5 acetate buffer by fluorescence assay
[7] = target: T1, Cathepsin B; assay: Non-competitive inhibition of recombinant human cathepsin B endopeptidase activity assessed as inhibitory constant for enzyme-inhibitor complex using Z-Arg-Arg-AMC as substrate in presence of pH 6 phosphate buffer by fluorescence assay
[8] = target: T1, Cathepsin B; assay: Non-competitive inhibition of recombinant human cathepsin B endopeptidase activity assessed as inhibitory constant for enzyme-substrate-inhibitor complex using Z-Arg-Arg-AMC as substrate in presence of pH 6 phosphate buffer by fluorescence assay

| Compound | Ki [1] | Ki [2] | Ki [3] | Ki [4] | pKi [5] | pKi [6] | pKi [7] | pKi [8] |
| --- | --- | --- | --- | --- | --- | --- | --- | --- |
| N#CC1(NCc2cc([N+](=O)[O-])ccc2O)CC1 | Not Active | Not Active | Not Active | Not Active | – | – | – | – |
| N#Cc1ccc([N+](=O)[O-])c2cccnc12 | Not Active | Not Active | Not Active | Not Active | – | – | – | – |
| O=[N+]([O-])c1ccc(O)c(CN2CCOCC2)c1 | – | – | – | – | 4.01 | 4.01 | 3.67 | 3.67 |
| COCCN(CC1CCN(Cc2nc3ccccc3o2)CC1)C(=O)c1cc([N+](=O)[O-])c2cccnc2c1O | Not Active | Not Active | Not Active | Not Active | – | – | – | – |
| CN(CC#N)Cc1ccc2c([N+](=O)[O-])ccc(O)c2n1 | Not Active | Not Active | Not Active | Not Active | – | – | – | – |
| O=C(NCC1CCN(Cc2nc3ccccc3s2)CC1)c1cc([N+](=O)[O-])c2cccnc2c1O | Not Active | Not Active | Not Active | Not Active | – | – | – | – |
| N#CCNC(=O)c1cc([N+](=O)[O-])ccc1O | – | – | – | – | 3.77 | 3.77 | 3.57 | 3.57 |
| N#CCNCc1cc([N+](=O)[O-])ccc1O | Not Active | Not Active | Not Active | Not Active | – | – | – | – |
| CC1CCN(C(=O)c2cc([N+](=O)[O-])ccc2O)CC1 | Not Active | Not Active | Not Active | Not Active | – | – | – | – |
| O=C(NCC1CCN(C2Cc3ccccc3C2)CC1)c1cc([N+](=O)[O-])c2cccnc2c1O | Not Active | Not Active | Not Active | Not Active | – | – | – | – |
| O=C(c1cc([N+](=O)[O-])c2cccnc2c1O)N1CCOCC1 | – | – | – | – | 3.91 | 3.91 | 3.87 | 3.87 |
| Cc1ccc2c([N+](=O)[O-])cc([N+](=O)[O-])c(O)c2n1 | Not Active | Not Active | Not Active | Not Active | – | – | – | – |
| CN(CC#N)C(=O)c1cc([N+](=O)[O-])ccc1O | Not Active | Not Active | Not Active | Not Active | – | – | – | – |
| O=C(c1cc([N+](=O)[O-])ccc1O)N1CCCCC1 | Not Active | Not Active | Not Active | Not Active | – | – | – | – |
| O=[N+]([O-])c1ccc(O)c(CN2CCCCC2)c1 | Not Active | Not Active | Not Active | Not Active | – | – | – | – |
| O=C(O)c1ccc2c([N+](=O)[O-])cc([N+](=O)[O-])c(O)c2n1 | Not Active | Not Active | Not Active | Not Active | – | – | – | – |
| N#CCN(Cc1ccccc1)C(=O)c1cc([N+](=O)[O-])ccc1O | – | – | – | – | 4.02 | 4.02 | 3.47 | 3.47 |
| O=C(c1cc([N+](=O)[O-])ccc1O)N1CCOCC1 | – | – | – | – | 3.75 | 3.75 | 3.63 | 3.63 |
| Nc1ccc2c([N+](=O)[O-])ccc(O)c2n1 | – | – | – | – | 3.48 | 3.48 | 3.69 | 3.69 |
| CN(CC#N)Cc1cc([N+](=O)[O-])ccc1O | Not Active | Not Active | Not Active | Not Active | – | – | – | – |
| CC1CCN(Cc2cc([N+](=O)[O-])ccc2O)CC1 | Not Active | Not Active | Not Active | Not Active | – | – | – | – |
| O=C(O)c1ccc2c([N+](=O)[O-])ccc(O)c2n1 | – | – | – | – | 3.62 | 3.62 | 3.86 | 3.86 |
| N#CCN(Cc1ccccc1)Cc1cc([N+](=O)[O-])ccc1O | Not Active | Not Active | Not Active | Not Active | – | – | – | – |

Other lines, results leading:

| Ki [1] | Ki [2] | Ki [3] | Ki [4] | pKi [5] | pKi [6] | pKi [7] | pKi [8] | Compound |
| --- | --- | --- | --- | --- | --- | --- | --- | --- |
| Not Active | Not Active | Not Active | Not Active | – | – | – | – | O=[N+]([O-])c1ccc(-c2ccco2)c2ncccc12 |
| Not Active | Not Active | Not Active | Not Active | – | – | – | – | Cc1ccc([N+](=O)[O-])c2cccnc12 |
| Not Active | Not Active | Not Active | Not Active | – | – | – | – | NC(=O)c1ccc([N+](=O)[O-])c2cccnc12 |
| Not Active | Not Active | Not Active | Not Active | – | – | – | – | N#Cc1ccc(-c2ccc(-c3ccc([N+](=O)[O-])c4cccnc34)o2)cc1 |
| Not Active | Not Active | Not Active | Not Active | – | – | – | – | O=[N+]([O-])c1ccc(-c2c(-c3ccc([N+](=O)[O-])c4cccnc34)oc3ccccc23)cc1 |
| Not Active | Not Active | Not Active | Not Active | – | – | – | – | O=[N+]([O-])c1ccc(-c2ccsc2)c2ncccc12 |
| Not Active | Not Active | Not Active | Not Active | – | – | – | – | O=[N+]([O-])c1ccc(-c2cc3ccccc3s2)c2ncccc12 |
| Not Active | Not Active | Not Active | Not Active | – | – | – | – | O=[N+]([O-])c1ccc(-c2ccc[nH]2)c2ncccc12 |
| Not Active | Not Active | Not Active | Not Active | – | – | – | – | O=[N+]([O-])c1ccc(-c2ccccc2)c2ncccc12 |
| Not Active | Not Active | Not Active | Not Active | – | – | – | – | O=[N+]([O-])c1ccc(-c2ccoc2)c2ncccc12 |
| – | – | – | – | 3.92 | 3.92 | 3.73 | 3.73 | CN(CC#N)C(=O)c1cc([N+](=O)[O-])c2cccnc2c1O |
| Not Active | Not Active | Not Active | Not Active | – | – | – | – | CC(=O)c1ccc(-c2ccc(-c3ccc([N+](=O)[O-])c4cccnc34)n2C)cc1 |
| – | – | – | – | 3.65 | 3.65 | 3.48 | 3.48 | Cn1cccc1-c1ccc([N+](=O)[O-])c2cccnc12 |
| Not Active | Not Active | Not Active | Not Active | – | – | – | – | O=C(O)c1ccc([N+](=O)[O-])c2cccnc12 |
| Not Active | Not Active | Not Active | Not Active | – | – | – | – | Cc1ccc(-c2ccc([N+](=O)[O-])c3cccnc23)s1 |
| Not Active | Not Active | Not Active | Not Active | – | – | – | – | N#Cc1ccc(-c2ccc([N+](=O)[O-])c3cccnc23)cc1 |
| Not Active | Not Active | Not Active | Not Active | – | – | – | – | O=[N+]([O-])c1ccc(-c2occc2-c2ccc([N+](=O)[O-])c3cccnc23)cc1 |
| Not Active | Not Active | Not Active | Not Active | – | – | – | – | CC(=O)c1ccc(-c2c(-c3ccc([N+](=O)[O-])c4cccnc34)oc3ccccc23)cc1 |
| Not Active | Not Active | Not Active | Not Active | – | – | – | – | CC(=O)c1ccc(-c2ccc(-c3ccc([N+](=O)[O-])c4cccnc34)s2)cc1 |
| Not Active | Not Active | Not Active | Not Active | – | – | – | – | Cc1cccc(-c2ccc([N+](=O)[O-])c3cccnc23)c1 |
| Not Active | Not Active | Not Active | Not Active | – | – | – | – | O=[N+]([O-])c1ccc(Br)c2ncccc12 |
| Not Active | Not Active | Not Active | Not Active | – | – | – | – | O=[N+]([O-])c1cccc(-c2ccc([N+](=O)[O-])c3cccnc23)c1 |
| Not Active | Not Active | Not Active | Not Active | – | – | – | – | O=[N+]([O-])c1ccc(-c2cc3ccccc3o2)c2ncccc12 |
| Not Active | Not Active | Not Active | Not Active | – | – | – | – | Cc1ccc(-c2ccc([N+](=O)[O-])c3cccnc23)cc1 |
